From ChEMBL document CHEMBL2150894, “Synthesis and anti-staphylococcal activity of new 4-diazopyrazole derivatives” (2012)
Values after ≈ are worked out from the molar mass of the structure shown. Active and inactive are the calls of the source. The rule behind the calls is not given here.

What was measured:
Type in all cases: functional
Staphylococcus aureus [1] = assay: Antibacterial activity against Staphylococcus aureus isolate 357 obtained from veterinary sample after 24 hrs by broth microdilution method; conditions: isolate 357, 24 h
How it was run: (§1)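 Broth microdilution in Mueller Hinton broth with twofold serial dilutions spanning 50 to 0.001. Each well received inoculum from a 24 h culture containing about 10⁶ cfu mL⁻¹, then incubated at 37 °C for 24 h. MIC was the lowest concentration whose OD570 matched the broth-only negative control. Veterinary isolates came from milk and food samples (IZS Sicily collection).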

Staphylococcus aureus [2] = assay: Antibacterial activity against Staphylococcus aureus isolate 723 obtained from veterinary sample after 24 hrs by broth microdilution method; conditions: isolate 723, 24 h; how it was run: as §1
Staphylococcus aureus [3] = assay: Antibacterial activity against Staphylococcus aureus ATCC 25923 after 24 hrs by broth microdilution method; conditions: ATCC 25923, 24 h; how it was run: as §1
Staphylococcus aureus [4] = assay: Antibacterial activity against Staphylococcus aureus isolate 712 obtained from veterinary sample after 24 hrs by broth microdilution method; conditions: isolate 712, 24 h; how it was run: as §1
Staphylococcus aureus [5] = assay: Antibacterial activity against Staphylococcus aureus isolate 708 obtained from veterinary sample after 24 hrs by broth microdilution method; conditions: isolate 708, 24 h; how it was run: as §1
Staphylococcus aureus [6] = assay: Antibacterial activity against Staphylococcus aureus isolate 100 obtained from veterinary sample after 24 hrs by broth microdilution method; conditions: isolate 100, 24 h; how it was run: as §1
Staphylococcus aureus [7] = assay: Antibacterial activity against Staphylococcus aureus ATCC 29213 after 24 hrs by broth microdilution method; conditions: ATCC 29213, 24 h; how it was run: as §1
Staphylococcus aureus [8] = assay: Antibacterial activity against Staphylococcus aureus ATCC 6538 after 24 hrs by broth microdilution method; conditions: ATCC 6538, 24 h; how it was run: as §1
Staphylococcus aureus [9] = assay: Antibacterial activity against Staphylococcus aureus isolate 722 obtained from veterinary sample after 24 hrs by broth microdilution method; conditions: isolate 722, 24 h; how it was run: as §1
Staphylococcus aureus [10] = assay: Antibacterial activity against methicillin-resistant Staphylococcus aureus ATCC 43866 assessed as inhibition of biofilm formation at 25 ug/mL
Staphylococcus aureus [11] = assay: Antibacterial activity against Staphylococcus aureus ATCC 29213
How it was run: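 Broth microdilution: twofold serial dilutions of compound (range 50 to 0.001) in Mueller Hinton broth, each well inoculated with bacterial suspension from a 24 h culture containing ~10⁶ cfu/mL. Incubated 37 °C for 24 h.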

Staphylococcus aureus [12] = assay: Antibacterial activity against methicillin-resistant Staphylococcus aureus ATCC 43866
Staphylococcus aureus [13] = assay: Antibacterial activity against Staphylococcus aureus ATCC 29213 assessed as inhibition of biofilm formation at 25 ug/mL
[14] = system: Staphylococcus epidermidis; assay: Antibacterial activity against Staphylococcus epidermidis RP62A
Staphylococcus aureus [15] = assay: Antibacterial activity against methicillin-resistant Staphylococcus aureus clinical isolate
[16] = system: Staphylococcus epidermidis; assay: Antibacterial activity against Staphylococcus epidermidis RP62A assessed as inhibition of biofilm formation at 25 ug/mL
Staphylococcus aureus [17] = assay: Antibacterial activity against Staphylococcus aureus ATCC 29213 by NCCLS method
Staphylococcus aureus [18] = assay: Antibacterial activity against Staphylococcus aureus ATCC 25923 assessed as inhibition of biofilm formation at 3.1 ug/mL
Staphylococcus aureus [19] = assay: Antibacterial activity against Staphylococcus aureus ATCC 29213 assessed as inhibition of biofilm formation at 3.1 ug/mL
Staphylococcus aureus [20] = assay: Antibacterial activity against Staphylococcus aureus isolate 708 obtained from veterinary sample assessed as inhibition of biofilm formation at 3.1 ug/mL
[21] = system: Staphylococcus epidermidis; assay: Antibacterial activity against Staphylococcus epidermidis RP62A assessed as inhibition of biofilm formation

SMILES | MIC (Staphylococcus aureus [1]) | MIC (Staphylococcus aureus [2]) | MIC (Staphylococcus aureus [3]) | MIC (Staphylococcus aureus [4]) | MIC (Staphylococcus aureus [5]) | MIC (Staphylococcus aureus [6]) | MIC (Staphylococcus aureus [7]) | MIC (Staphylococcus aureus [8]) | MIC (Staphylococcus aureus [9]) | further results
Cc1nn(C)c([N-]C(=O)Nc2ccccc2)c1[N+]#N | 6.2 µg/mL (≈ 24.2 µM) | 6.2 µg/mL (≈ 24.2 µM) | 12.5 µg/mL (≈ 48.8 µM) | 50 µg/mL (≈ 195 µM) | 25 µg/mL (≈ 97.6 µM) | 12.5 µg/mL (≈ 48.8 µM) | 12.5 µg/mL (≈ 48.8 µM) | 12.5 µg/mL (≈ 48.8 µM) | 25 µg/mL (≈ 97.6 µM) | 
Cc1nn(C)c([N-]C(=O)c2ccc(Cl)cc2)c1[N+]#N |  |  |  |  |  |  |  |  |  | inhibition at 25 µg/mL (Staphylococcus aureus [10]): 69.7%; MIC (Staphylococcus aureus [11]): 1.5 µg/mL (≈ 5.44 µM); MIC (Staphylococcus aureus [12]): 1.5 µg/mL (≈ 5.44 µM); inhibition at 25 µg/mL (Staphylococcus aureus [13]): 69.7%; MIC [14]: 1.5 µg/mL (≈ 5.44 µM); MIC (Staphylococcus aureus [15]): 2 µg/mL (≈ 7.25 µM); inhibition at 25 µg/mL [16]: 69.7%
Cc1nn(C)c([N-]C(=O)Nc2ccc(OCc3ccccc3)cc2[N+](=O)[O-])c1[N+]#N | > 50 µg/mL | > 50 µg/mL | > 50 µg/mL | > 50 µg/mL | > 50 µg/mL | > 50 µg/mL | > 50 µg/mL | > 50 µg/mL | > 50 µg/mL | 
Cc1nn(C)c([N-]C(=O)c2ccc([N+](=O)[O-])cc2)c1[N+]#N |  |  |  |  |  |  |  |  |  | inhibition at 25 µg/mL (Staphylococcus aureus [10]): 69.7%; MIC (Staphylococcus aureus [11]): 1.5 µg/mL (≈ 5.24 µM); MIC (Staphylococcus aureus [12]): 1.5 µg/mL (≈ 5.24 µM); inhibition at 25 µg/mL (Staphylococcus aureus [13]): 69.7%; MIC [14]: 1.5 µg/mL (≈ 5.24 µM); MIC (Staphylococcus aureus [15]): 2 µg/mL (≈ 6.99 µM); inhibition at 25 µg/mL [16]: 69.7%
Cc1nn(C)c([N-]C(=O)Nc2ccc(Cl)c(Cl)c2)c1[N+]#N | 6.2 µg/mL (≈ 19.1 µM) | 3.1 µg/mL (≈ 9.53 µM) | 6.2 µg/mL (≈ 19.1 µM) | 25 µg/mL (≈ 76.9 µM) | 6.2 µg/mL (≈ 19.1 µM) | 3.1 µg/mL (≈ 9.53 µM) | 6.2 µg/mL (≈ 19.1 µM) | 6.2 µg/mL (≈ 19.1 µM) | 3.1 µg/mL (≈ 9.53 µM) | 
COc1ccc(NC(=O)[N-]c2c([N+]#N)c(C)nn2C)c([N+](=O)[O-])c1 | > 50 µg/mL | > 50 µg/mL | > 50 µg/mL | > 50 µg/mL | > 50 µg/mL | > 50 µg/mL | > 50 µg/mL | > 50 µg/mL | > 50 µg/mL | 
CO[C@H]1/C=C/O[C@@]2(C)Oc3c(C)c(O)c4c(O)c(c(/C=N/N5CCN(C)CC5)c(O)c4c3C2=O)NC(=O)/C(C)=C\C=C\[C@H](C)[C@H](O)[C@@H](C)[C@@H](O)[C@@H](C)[C@H](OC(C)=O)[C@@H]1C [RIFAMPIN] | 0.015 µg/mL (≈ 0.0182 µM) | 1.25 µg/mL (≈ 1.52 µM) | 0.015 µg/mL (≈ 0.0182 µM) | 0.3 µg/mL (≈ 0.365 µM) | 0.07 µg/mL (≈ 0.0851 µM) | 0.07 µg/mL (≈ 0.0851 µM) | 0.015 µg/mL (≈ 0.0182 µM) | 0.015 µg/mL (≈ 0.0182 µM) | 0.6 µg/mL (≈ 0.729 µM) | MIC (Staphylococcus aureus [17]): 0.008 µg/mL (≈ 0.00972 µM)
Cc1nn(C)c([N-]C(=O)Nc2ccc(Cl)cc2)c1[N+]#N | 6.2 µg/mL (≈ 21.3 µM) | 12.5 µg/mL (≈ 43 µM) | 6.2 µg/mL (≈ 21.3 µM) | 3.1 µg/mL (≈ 10.7 µM) | 25 µg/mL (≈ 86 µM) | 6.2 µg/mL (≈ 21.3 µM) | 6.2 µg/mL (≈ 21.3 µM) | 25 µg/mL (≈ 86 µM) | 12.5 µg/mL (≈ 43 µM) | 
Cc1nn(C)c([N-]C(=O)Nc2ccc([N+](=O)[O-])cc2)c1[N+]#N | 3.1 µg/mL (≈ 10.3 µM) | 100 µg/mL (≈ 332 µM) | 6.2 µg/mL (≈ 20.6 µM) | 3.1 µg/mL (≈ 10.3 µM) | 3.1 µg/mL (≈ 10.3 µM) | > 100 µg/mL | 6.2 µg/mL (≈ 20.6 µM) | 6.2 µg/mL (≈ 20.6 µM) | 3.1 µg/mL (≈ 10.3 µM) | 
COc1ccc(CC(=O)[N-]c2c([N+]#N)c(C)nn2C)cc1 | 6.2 µg/mL (≈ 21.7 µM) | 6.2 µg/mL (≈ 21.7 µM) | 6.2 µg/mL (≈ 21.7 µM) | 25 µg/mL (≈ 87.6 µM) | 6.2 µg/mL (≈ 21.7 µM) | 3.1 µg/mL (≈ 10.9 µM) | 6.2 µg/mL (≈ 21.7 µM) | 6.2 µg/mL (≈ 21.7 µM) | 6.2 µg/mL (≈ 21.7 µM) | inhibition at 3.1 µg/mL (Staphylococcus aureus [18]): 38%; inhibition at 3.1 µg/mL (Staphylococcus aureus [19]): 45.7%; inhibition at 3.1 µg/mL (Staphylococcus aureus [20]): 25%
Cc1nn(C)c([N-]C(=O)Cc2ccccc2)c1[N+]#N | 1.5 µg/mL (≈ 5.88 µM) | 3.1 µg/mL (≈ 12.1 µM) | 6.2 µg/mL (≈ 24.3 µM) | 1.5 µg/mL (≈ 5.88 µM) | 6.2 µg/mL (≈ 24.3 µM) | 3.1 µg/mL (≈ 12.1 µM) | 3.1 µg/mL (≈ 12.1 µM) | 3.1 µg/mL (≈ 12.1 µM) | 6.2 µg/mL (≈ 24.3 µM) | inhibition at 3.1 µg/mL (Staphylococcus aureus [18]): 45.7%; inhibition (Staphylococcus aureus [19]): inactive; inhibition (Staphylococcus aureus [20]): inactive
CCCCOc1ccc(NC(=O)[N-]c2c([N+]#N)c(C)nn2C)c([N+](=O)[O-])c1 | > 50 µg/mL | > 50 µg/mL | > 50 µg/mL | > 50 µg/mL | > 50 µg/mL | > 50 µg/mL | > 50 µg/mL | > 50 µg/mL | > 50 µg/mL | 
Cc1nn(C)c([N-]C(=O)Cc2ccc(Cl)cc2)c1[N+]#N | 1.5 µg/mL (≈ 5.18 µM) | 3.1 µg/mL (≈ 10.7 µM) | 25 µg/mL (≈ 86.3 µM) | 50 µg/mL (≈ 173 µM) | 12.5 µg/mL (≈ 43.1 µM) | 6.2 µg/mL (≈ 21.4 µM) | 25 µg/mL (≈ 86.3 µM) | 6.2 µg/mL (≈ 21.4 µM) | 12.5 µg/mL (≈ 43.1 µM) | 
Cc1nn(C)c([N-]C(=O)c2ccc(Cl)cc2Cl)c1[N+]#N |  |  |  |  |  |  |  |  |  | inhibition [21]: Active; MIC (Staphylococcus aureus [11]): 1.5 µg/mL (≈ 4.84 µM); MIC (Staphylococcus aureus [12]): 1.5 µg/mL (≈ 4.84 µM); MIC [14]: 1.5 µg/mL (≈ 4.84 µM); MIC (Staphylococcus aureus [15]): 2 µg/mL (≈ 6.45 µM)
